Measurements reported in ChEMBL document CHEMBL4251703, “Linker Variation and Structure-Activity Relationship Analyses of Carboxylic Acid-based Small Molecule STAT3 Inhibitors” (ACS Med Chem Lett, 2018).
Calls of active or inactive are those of the source. The rule behind the calls is not given here.

Molecular target: Signal transducer and activator of transcription 3 (Mus musculus) (UniProt P42227)
Test: Inhibition of STAT3 DNA binding activity in mouse NIH/3T3 nuclear extract preincubated for 30 mins followed by [32P]hSIE addition measured after 30 mins by electrophoretic mobility shift assay
How it was run: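 STAT3 DNA-binding was measured by EMSA using nuclear extracts of equal total protein from v-Src-transformed fibroblasts containing activated STAT3. Extracts were preincubated for 30 min with 0–100 μM compound, then incubated with radiolabeled hSIE probe.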

Chain of Signal transducer and activator of transcription 3 (Mus musculus) (P42227 whole entry): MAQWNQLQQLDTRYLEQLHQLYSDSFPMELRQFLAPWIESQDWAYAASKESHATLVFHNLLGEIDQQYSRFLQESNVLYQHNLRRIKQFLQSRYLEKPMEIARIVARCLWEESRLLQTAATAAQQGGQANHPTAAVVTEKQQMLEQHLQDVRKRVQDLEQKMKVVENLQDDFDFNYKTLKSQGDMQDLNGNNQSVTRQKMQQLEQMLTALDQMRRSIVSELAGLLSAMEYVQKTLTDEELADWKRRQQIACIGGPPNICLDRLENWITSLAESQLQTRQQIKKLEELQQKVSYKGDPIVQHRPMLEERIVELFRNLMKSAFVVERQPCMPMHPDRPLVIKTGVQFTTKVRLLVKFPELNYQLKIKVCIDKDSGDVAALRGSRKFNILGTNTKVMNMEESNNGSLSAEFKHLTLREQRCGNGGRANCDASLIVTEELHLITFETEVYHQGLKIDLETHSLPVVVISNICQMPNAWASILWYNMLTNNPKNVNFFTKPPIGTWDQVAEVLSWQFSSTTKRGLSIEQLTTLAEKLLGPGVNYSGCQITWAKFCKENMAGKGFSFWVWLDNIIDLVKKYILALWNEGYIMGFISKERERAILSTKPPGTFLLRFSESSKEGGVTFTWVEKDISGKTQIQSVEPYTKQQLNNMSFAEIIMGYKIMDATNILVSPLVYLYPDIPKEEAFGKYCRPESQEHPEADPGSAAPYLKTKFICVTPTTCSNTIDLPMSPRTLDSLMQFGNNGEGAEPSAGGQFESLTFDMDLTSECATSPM

| inhibition | Compound |
| --- | --- |
| inactive | CN(CC(=O)N(Cc1ccc(N2CCCCC2)cc1)c1ccc(C(=O)O)cc1)S(=O)(=O)c1c(F)c(F)c(F)c(F)c1F |
| inactive | CC[C@@H](C(=O)N(Cc1ccc(C2CCCCC2)cc1)c1ccc(C(=O)O)c(O)c1)N(C)S(=O)(=O)c1c(F)c(F)c(F)c(F)c1F |
| Active | CN([C@H](CO)C(=O)N(Cc1ccc(C2CCCCC2)cc1)c1ccc(C(=O)O)c(O)c1)S(=O)(=O)c1c(F)c(F)c(F)c(F)c1F |
| inactive | C[C@H](C(=O)N(Cc1ccc(C2CCCCC2)cc1)c1ccc(C(=O)O)c(F)c1)N(C)S(=O)(=O)c1c(F)c(F)c(F)c(F)c1F |
| Active | CN([C@H](CCO)C(=O)N(Cc1ccc(C2CCCCC2)cc1)c1ccc(C(=O)O)c(O)c1)S(=O)(=O)c1c(F)c(F)c(F)c(F)c1F |
| inactive | CN(CC(=O)N(Cc1ccc(C2CCCCCC2)cc1)c1ccc(C(=O)O)cc1)S(=O)(=O)c1c(F)c(F)c(F)c(F)c1F |
| inactive | CC[C@H](C(=O)N(Cc1ccc(C2CCC(F)(F)CC2)cc1)c1ccc(C(=O)O)c(O)c1)N(C)S(=O)(=O)c1c(F)c(F)c(F)c(F)c1F |
| inactive | CN(CC(=O)N(Cc1ccc(C2CCCCC2)cc1)c1cccc(CC(=O)O)c1)S(=O)(=O)c1c(F)c(F)c(F)c(F)c1F |
| Active | CN([C@H](CN)C(=O)N(Cc1ccc(C2CCCCC2)cc1)c1ccc(C(=O)O)c(O)c1)S(=O)(=O)c1c(F)c(F)c(F)c(F)c1F |
| inactive | CN(CC(=O)N(Cc1ccc(C2=CCCCCC2)cc1)c1ccc(C(=O)O)cc1)S(=O)(=O)c1c(F)c(F)c(F)c(F)c1F |
| inactive | CN([C@@H](CN)C(=O)N(Cc1ccc(C2CCCCC2)cc1)c1ccc(C(=O)O)c(O)c1)S(=O)(=O)c1c(F)c(F)c(F)c(F)c1F |
| inactive | O=C(O)c1ccc(N(Cc2ccc(C3CCCCC3)cc2)C(=O)[C@H]2CCCN2S(=O)(=O)c2c(F)cc(F)c(F)c2F)cc1O |
| inactive | CN(CC(=O)N(Cc1ccc(C2CCCCC2)cc1)c1ccc(C(=O)O)nc1)S(=O)(=O)c1c(F)c(F)c(F)c(F)c1F |
| Active | CC[C@H](C(=O)N(Cc1ccc(C2CCCCC2)cc1)c1ccc(C(=O)O)c(O)c1)N(C)S(=O)(=O)c1c(F)c(F)c(F)c(F)c1F |
| inactive | CN([C@@H](CO)C(=O)N(Cc1ccc(C2CCCCC2)cc1)c1ccc(C(=O)O)c(O)c1)S(=O)(=O)c1c(F)c(F)c(F)c(F)c1F |
| inactive | C[C@H](C(=O)N(Cc1ccc(C2CCCCC2)cc1)c1c(F)cc(C(=O)O)cc1F)N(C)S(=O)(=O)c1c(F)c(F)c(F)c(F)c1F |
| inactive | CN(CC(=O)N(Cc1ccc(C2CCCCC2)nc1)c1ccc(C(=O)O)c(O)c1)S(=O)(=O)c1c(F)c(F)c(F)c(F)c1F |
| inactive | CN([C@@H](CCO)C(=O)N(Cc1ccc(C2CCCCC2)cc1)c1ccc(C(=O)O)c(O)c1)S(=O)(=O)c1c(F)c(F)c(F)c(F)c1F |
| inactive | O=C(O)c1ccc(N(Cc2ccc(C3CCCCC3)cc2)C(=O)[C@H]2CCCN2Cc2c(F)c(F)c(F)c(F)c2F)cc1O |
| inactive | CN(CC(=O)N(Cc1ccc(C2CCCCC2)cc1)c1ncc(C(=O)O)o1)S(=O)(=O)c1c(F)c(F)c(F)c(F)c1F |
| inactive | CN(CC(=O)N(Cc1ccc(C2CCCCC2)cc1)c1nc(C(=O)O)co1)S(=O)(=O)c1c(F)c(F)c(F)c(F)c1F |
| Active | CN([C@H](CC(=O)O)C(=O)N(Cc1ccc(C2CCCCC2)cc1)c1ccc(C(=O)O)c(O)c1)S(=O)(=O)c1c(F)c(F)c(F)c(F)c1F |
| inactive | CN([C@@H](CC(=O)O)C(=O)N(Cc1ccc(C2CCCCC2)cc1)c1ccc(C(=O)O)c(O)c1)S(=O)(=O)c1c(F)c(F)c(F)c(F)c1F |
| inactive | CN(CC(=O)N(Cc1ccc(C2CCNCC2)cc1)c1ccc(C(=O)O)c(O)c1)S(=O)(=O)c1c(F)c(F)c(F)c(F)c1F |
| inactive | C[C@@H](O)[C@@H](C(=O)N(Cc1ccc(C2CCCCC2)cc1)c1ccc(C(=O)O)c(O)c1)N(C)S(=O)(=O)c1c(F)c(F)c(F)c(F)c1F |
